Measured values as given in ChEMBL document CHEMBL1145518, “Potent immune-modulating and anticancer effects of NKT cell stimulatory glycolipids” (2007).
Activity calls are given as the source filed them. The rule behind the calls is not given here.

Key:
[1] = Induction of IL13 secretion in human CD161+ CD3+ NKT cells at 10 ug/ml after 18 hrs relative to basal level; assay type: functional
Procedure, shortened: (§1)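 Human Vα24i NKT cell lines were expanded for 10 days on irradiated (3,000 rad) autologous immature DCs with 10 units/ml IL-2. The cells (1 × 10^5) were cocultured with 5 × 10^4 irradiated immature CD14+ DCs plus glycolipid at 10 μg/ml. Supernatants were collected at 18 h and read on a 22-plex Luminex bead panel. Triplicates, mean ± SD.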

[2] = Induction of RANTES secretion in human CD161+ CD3+ NKT cells at 10 ug/ml after 18 hrs relative to basal level; assay type: functional; procedure, shortened: as §1
[3] = Induction of IL10 secretion in human CD161+ CD3+ NKT cells at 10 ug/ml after 18 hrs relative to basal level; assay type: functional; procedure, shortened: as §1
[4] = Induction of MIPalpha secretion in human CD161+ CD3+ NKT cells at 10 ug/ml after 18 hrs relative to basal level; assay type: functional; procedure, shortened: as §1
[5] = Induction of IL6 secretion in human CD161+ CD3+ NKT cells at 10 ug/ml after 18 hrs relative to basal level; assay type: functional; procedure, shortened: as §1
NKT = assay: Stimulation of cell expansion of human invariant CD161+/ Valpha24+/ CD56+/ CD3+ NKT cells by flow cytometry method; assay type: functional, cell-based
Procedure, shortened: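 CD56+ NK/NKT mixtures (2 × 10^6) were isolated from human leukopaks with anti-CD56 microbeads. They were cocultured with 4 × 10^5 autologous immature CD14+ DCs pulsed with glycolipid at 3 μg/ml, or with 0.3% DMSO, on day 2 for 18 h. Suspension cells were then transferred and kept in 100 units/ml IL-2 with fresh medium every 3 days. On day 9, CD161+/Vα24TCR+ cells were gated by flow cytometry and total Vα24i NKT cells counted. Triplicates, mean ± SD.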

[6] = Induction of IL3 secretion in human CD161+ CD3+ NKT cells at 10 ug/ml after 18 hrs relative to basal level; assay type: functional; procedure, shortened: as §1
[7] = Induction of IL12p70 secretion in human CD161+ CD3+ NKT cells at 10 ug/ml after 18 hrs relative to basal level; assay type: functional; procedure, shortened: as §1
TC1 = assay: Antitumor activity in TC1 cells xenografted C57BL/6 mouse assessed as suppression of tumor growth at 2 ug, iv; assay type: functional, cell-based
Procedure, shortened: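 C57BL/6 mice (n = 5/group) were inoculated i.v. with TC-1 lung cancer cells. They were then treated i.v. with 2 μg glycolipid per mouse, or 100 μl of 1% DMSO, twice weekly for 4 weeks. Kaplan–Meier survival and body weight were followed, with tumor-free mice as an additional control.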

[8] = Induction of TNFalpha secretion in human CD161+ CD3+ NKT cells at 10 ug/ml after 18 hrs relative to basal level; assay type: functional; procedure, shortened: as §1
[9] = Induction of GM-CSF secretion in human CD161+ CD3+ NKT cells at 10 ug/ml after 18 hrs relative to basal level; assay type: functional; procedure, shortened: as §1
[10] = Induction of MCP1 secretion in human CD161+ CD3+ NKT cells at 10 ug/ml after 18 hrs relative to basal level; assay type: functional; procedure, shortened: as §1
Mus musculus [11] = assay: Activation of dendritic cells in BALB/c mouse at 2 ug, iv after 72 hrs by flow cytometry; assay type: functional, organism-based
Procedure, shortened: (§2)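 BALB/c mice (n = 4/group) were given 100 μl of glycolipid at 20 μg/ml in saline i.v., or 100 μl of 1% DMSO. Spleens were harvested after 72 h and splenocyte subsets counted by flow cytometry: mature DCs as CD11c+/CD80+/CD86+, activated NK as U5A2-13Ag+/CD3−/CD69+, activated NKT as U5A2-13Ag+/CD3+/CD69+. Assays were run in duplicate, mean ± SD.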

Mus musculus [12] = assay: Activation of NKT cells in BALB/c mouse at 2 ug, iv after 72 hrs by flow cytometry; assay type: functional, organism-based; procedure, shortened: as §2
[13] = Induction of IFN-gamma secretion in human CD161+ CD3+ NKT cells at 10 ug/ml after 18 hrs relative to basal level; assay type: functional; procedure, shortened: as §1
[14] = Induction of IL8 secretion in human CD161+ CD3+ NKT cells at 10 ug/ml after 18 hrs relative to basal level; assay type: functional; procedure, shortened: as §1
[15] = Induction of IL12p40 secretion in human CD161+ CD3+ NKT cells at 10 ug/ml after 18 hrs relative to basal level; assay type: functional; procedure, shortened: as §1
4T1 = assay: Antitumor activity in mouse 4T1 cells xenografted BALB/c mouse assessed as suppression of tumor growth at 2 ug, iv; assay type: functional, cell-based
Procedure, shortened: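 BALB/c mice (n = 6) were inoculated s.c. with 4T1 breast cancer cells. From day 3 they were treated i.v. with glycolipid or vehicle twice weekly for 4 weeks. Tumor volume was recorded every 3 days for 1 month, and survival was monitored up to 54 days.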

Mus musculus [16] = assay: Activation of natural killer cells in BALB/c mouse at 2 ug, iv after 72 hrs by flow cytometry; assay type: functional, organism-based; procedure, shortened: as §2
[17] = Induction of IL2 secretion in human CD161+ CD3+ NKT cells at 10 ug/ml after 18 hrs relative to basal level; assay type: functional; procedure, shortened: as §1
[18] = Induction of IL4 secretion in human CD161+ CD3+ NKT cells at 10 ug/ml after 18 hrs relative to basal level; assay type: functional; procedure, shortened: as §1
[19] = Induction of IL15 secretion in human CD161+ CD3+ NKT cells at 10 ug/ml after 18 hrs relative to basal level; assay type: functional; procedure, shortened: as §1
Mus musculus [20] = assay: Induction of IFN-gamma secretion in BALB/c mouse serum at 2 ug, iv after 18 hrs relative to control; assay type: functional
Procedure, shortened: (§3)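 BALB/c mice received an i.v. injection of 100 μl of glycolipid diluted to 20 μg/ml in saline from DMSO stock, with 1% DMSO as vehicle. Serum cytokines/chemokines were measured at 2 and 18 h after injection.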

Mus musculus [21] = assay: Induction of IL13 secretion in BALB/c mouse serum at 2 ug, iv after 2 hrs relative to control; assay type: functional; procedure, shortened: as §3
Mus musculus [22] = assay: Induction of GM-CSF secretion in BALB/c mouse serum at 2 ug, iv after 2 hrs relative to control; assay type: functional; procedure, shortened: as §3
Mus musculus [23] = assay: Induction of MIPbeta secretion in BALB/c mouse serum at 2 ug, iv after 2 hrs relative to control; assay type: functional; procedure, shortened: as §3
Mus musculus [24] = assay: Induction of IL4 secretion in BALB/c mouse serum at 2 ug, iv after 2 hrs relative to control; assay type: functional; procedure, shortened: as §3
Mus musculus [25] = assay: Induction of RANTES secretion in BALB/c mouse serum at 2 ug, iv after 2 hrs relative to control; assay type: functional; procedure, shortened: as §3
Mus musculus [26] = assay: Activation of B cells in BALB/c mouse at 2 ug, iv after 72 hrs by flow cytometry; assay type: functional, organism-based
Mus musculus [27] = assay: Induction of IL6 secretion in BALB/c mouse serum at 2 ug, iv after 2 hrs relative to control; assay type: functional; procedure, shortened: as §3
Mus musculus [28] = assay: Induction of IL2 secretion in BALB/c mouse serum at 2 ug, iv after 2 hrs relative to control; assay type: functional; procedure, shortened: as §3
Mus musculus [29] = assay: Induction of KC secretion in BALB/c mouse serum at 2 ug, iv after 2 hrs relative to control; assay type: functional; procedure, shortened: as §3
Mus musculus [30] = assay: Induction of IL10 secretion in BALB/c mouse serum at 2 ug, iv after 18 hrs relative to control; assay type: functional; procedure, shortened: as §3
Mus musculus [31] = assay: Induction of MCP1 secretion in BALB/c mouse serum at 2 ug, iv after 2 hrs relative to control; assay type: functional; procedure, shortened: as §3
Mus musculus [32] = assay: Induction of IL12p70 secretion in BALB/c mouse serum at 2 ug, iv after 18 hrs relative to control; assay type: functional; procedure, shortened: as §3
Mus musculus [33] = assay: Induction of TNFalpha secretion in BALB/c mouse serum at 2 ug, iv after 18 hrs relative to control; assay type: functional; procedure, shortened: as §3
Mus musculus [34] = assay: Induction of IL12p40 secretion in BALB/c mouse serum at 2 ug, iv after 18 hrs relative to control; assay type: functional; procedure, shortened: as §3
Mus musculus [35] = assay: Induction of IL1-beta secretion in BALB/c mouse serum at 2 ug, iv after 18 hrs relative to control; assay type: functional; procedure, shortened: as §3
Mus musculus [36] = assay: Induction of IL3 secretion in BALB/c mouse serum at 2 ug, iv after 2 hrs relative to control; assay type: functional; procedure, shortened: as §3

CCCCCCCCCCCCCCCCCCCCCCCCCC(=O)N[C@@H](CO[C@H]1O[C@H](CO)[C@H](O)[C@H](O)[C@H]1O)[C@H](O)[C@H](O)CCCCc1ccccc1
Activity [1]: 1.8 | Activity [2]: 2 | Activity [3]: 2 | Activity [4]: 3.5 | Activity [5]: 1.9 | Activity (NKT): Active | Activity [6]: 2.6 | Activity [7]: 2.1 | Activity (TC1): Active | Activity [8]: 3.4 | Activity [9]: 5.8 | Activity [10]: 1.8 | Activity (Mus musculus [11]): Active | Activity (Mus musculus [12]): Active | Activity [13]: 3.9 | Activity [14]: 2.3 | Activity [15]: 1.8 | Activity (4T1): Active | Activity (Mus musculus [16]): Active | Activity [17]: 1.9 | Activity [18]: 2.8 | Activity [19]: 2.3

CCCCCCCCCCCCCCCCCCCCCCCCCC(=O)N[C@@H](CO[C@H]1O[C@H](CO)[C@H](O)[C@H](OS(=O)(=O)[O-])[C@H]1O)[C@H](O)[C@H](O)CCCCCCCCCCCCCC.[Na+]
Activity [1]: 1.6 | Activity (Mus musculus [20]): 160.8 | Activity (Mus musculus [21]): 2.4 | Activity [2]: 1.6 | Activity [3]: 2.5 | Activity (Mus musculus [22]): 7.3 | Activity [4]: 3.4 | Activity [5]: 2.7 | Activity (Mus musculus [23]): 2.5 | Activity (NKT): Active | Activity (Mus musculus [24]): 42.9 | Activity [6]: 3.3 | Activity [7]: 2.8 | Activity (Mus musculus [25]): 1.6 | Activity [8]: 8.4 | Activity [9]: 6.6 | Activity [10]: 1.4 | Activity (Mus musculus [11]): Active | Activity (Mus musculus [26]): Active | Activity (Mus musculus [27]): 2.2 | Activity (Mus musculus [28]): 22 | Activity (Mus musculus [12]): Active | Activity [13]: 3.3 | Activity [14]: 2.2 | Activity (Mus musculus [29]): 16.4 | Activity [15]: 2 | Activity (Mus musculus [30]): 2.4 | Activity (Mus musculus [31]): 14.8 | Activity (Mus musculus [32]): 1.4 | Activity (Mus musculus [16]): Active | Activity (Mus musculus [33]): 36.3 | Activity [17]: 2.4 | Activity (Mus musculus [34]): 2.1 | Activity (Mus musculus [35]): 3.2 | Activity [18]: 2.7 | Activity (Mus musculus [36]): 1.8 | Activity [19]: 2.3
